What all share (format): functional
The subject of test [1] is Candida albicans. Nature of the test: Antifungal activity against Candida albicans at 500 ppm. The settings on record: for zone of inhibition at 500 ppm: read-out: DIZ. The method, boiled down: (§1)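 Agar well diffusion against clinical isolates (A. flavus mold; C. albicans yeast); standardized spore suspension 10⁴ CFU/mL. Compounds dissolved in DMSO as a parent stock, diluted to test levels (100, 300, 500, 1000 ppm).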

For test [2], the system named is Aspergillus flavus. Description: Antifungal activity against Aspergillus flavus by agar diffusion technique. The method, boiled down: (§2)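 Clinical isolates (A. flavus mold; C. albicans yeast), spore suspension standardized at 10⁴ CFU/mL. DMSO stocks diluted to a concentration series. Approximate MIC by agar diffusion (well technique), taken as the concentration giving minimal inhibition around the well.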

Test [3] relates to Aspergillus flavus. Nature of the test: Antifungal activity against Aspergillus flavus at 300 ppm. The method, boiled down: as §1
The subject of test [4] is Candida albicans. Description: Antifungal activity against Candida albicans at 1000 ppm. To be noted: read-out: DIZ. An outline of the steps: as §1
The test system of test [5] is Aspergillus flavus. Nature of the test: Antifungal activity against Aspergillus flavus up to 24 hrs. An outline of the steps:
(§3)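 MFC in tubes of standardized spore suspension (10⁴ CFU/mL) of clinical isolates, each dosed with compound at increasing concentrations starting from the MIC. Controls: solvent at its highest level, and fluconazole. CFU counted and viability checked at intervals over 0–24 h. MFC is the lowest concentration killing about 99% of viable CFU.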

Test [6] concerns Aspergillus flavus. Nature of the test: Antifungal activity against Aspergillus flavus at 500 ppm. To be noted: for zone of inhibition at 500 ppm: read-out: DIZ. The method, boiled down:
as §1

The subject of test [7] is Candida albicans. Nature of the test: Antifungal activity against Candida albicans by agar diffusion technique. An outline of the steps:
as §2
Background: In agar diffusion tests the substance spreads into inoculated agar from a disc or well.

The subject of test [8] is Aspergillus flavus. Description: Antifungal activity against Aspergillus flavus at 1000 ppm. To be noted: for zone of inhibition at 1000 ppm: read-out: DIZ. The method, boiled down: as §1
Test [9] deals with Candida albicans. Description: Antifungal activity against Candida albicans at 300 ppm. To be noted: for zone of inhibition at 300 ppm: read-out: DIZ. The method, boiled down: as §1
The test system of test [10] is Candida albicans. Description: Antifungal activity against Candida albicans up to 24 hrs. The method, boiled down:
as §3

The subject of test [11] is Candida albicans. Description: Antifungal activity against Candida albicans at 100 ppm. The settings on record: for zone of inhibition at 100 ppm: read-out: DIZ. The method, boiled down: as §1
In test [12] the test system is Aspergillus flavus. Description: Antifungal activity against Aspergillus flavus at 100 ppm. An outline of the steps:
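Clinical isolate of A. flavus (mold) tested by agar diffusion, well technique, using a standardized spore suspension of 10⁴ CFU/mL. Compounds were dissolved in dimethylsulphoxide and diluted from a parent stock.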

In brackets after ≈: the same amount, converted by molar mass. Activity calls are given as the source filed them.

A word on the MIC: it is the least concentration at which growth counts as inhibited. Broadly, the MFC is the smallest concentration meeting the test's criterion for killing the fungus. For the compound `CCOC(=O)CSc1nnc2sc3ccccc3n12`, in test [1], the zone of inhibition at 500 ppm is less than 10 mm. The MIC result in [2] is “inactive”. Further, the “diameter of the inhibition zone (DIZ)” value in [3], in [6], in test [8], in test [9], in [11] and in [12] was “inactive” in each case. The zone of inhibition at 1000 ppm in test [4] stood at 10 mm. Also, the MFC entry in test [5] and in [10] was “inactive” throughout. In test [7], this compound gave a minimal inhibitory concentration (MIC) of 500 µg/mL (≈ 1700 µM).
Consider `NNC(=O)CCn1nc2sc3ccccc3n2c1=S`, for which the “diameter of the inhibition zone (DIZ)” value in [1], in test [3], in [6], in [8], in test [9] and in test [11] was “inactive” throughout. In addition, in test [12], the “diameter of the inhibition zone (DIZ)” value is “inactive”. Further, the MIC result in test [2] is “inactive”. Further, the zone of inhibition at 1000 ppm in test [4] was less than 10 mm. The MFC entry in test [5] and in test [10] was “inactive” in each case. This compound registered a minimal inhibitory concentration (MIC) in test [7] of 1000 µg/mL (≈ 3410 µM).
In the case of `COC(=O)[C@H](CCSC)NC(=O)CCSc1nnc2sc3ccccc3n12`, in [1], the zone of inhibition at 500 ppm is less than 10 mm. Also, the MIC stood at 1000 µg/mL (≈ 2360 µM) in test [2] and 500 µg/mL (≈ 1180 µM) in test [7]. For the same compound, the “diameter of the inhibition zone (DIZ)” value in test [3], in [6], in test [9], in test [11] and in test [12] was “inactive” in each case. For the same compound, the zone of inhibition at 1000 ppm is 10 mm in test [4] and less than 10 mm in test [8]. The MFC entry in [5] and in test [10] was “inactive” throughout.
On to `O=C(CSc1nnc2sc3ccccc3n12)N(C(=O)NC1CCCCC1)C1CCCCC1`, for which the zone of inhibition at 500 ppm in [1] and in test [6] was 10 mm each time. Further, the MIC in test [2] is 300 µg/mL (≈ 636 µM); in [7], 100 µg/mL (≈ 212 µM). Also, the zone of inhibition at 300 ppm in test [3] (read-out: DIZ) and in test [9] was less than 10 mm throughout. Besides, the zone of inhibition at 1000 ppm in test [4] and in test [8] was greater than 16 mm in each case. The compound also came in with a minimal fungicidal concentration (MFC) in test [5] of 500 µg/mL (≈ 1060 µM). Moreover, the MFC entry in test [10] is “inactive”. In addition, in [11], the zone of inhibition at 100 ppm was less than 10 mm. In [12], the “diameter of the inhibition zone (DIZ)” value was “inactive”.
For `Sc1nc2ccccc2s1` [2-MERCAPTOBENZOTHIAZOLE], the zone of inhibition at 500 ppm in [1] was 10 mm; in test [6] it was less than 10 mm. In addition, the MIC in test [2] was found to be 500 µg/mL (≈ 2990 µM); in [7], 100 µg/mL (≈ 598 µM). For the same compound, the “diameter of the inhibition zone (DIZ)” value in [3] and in test [12] was “inactive” each time. The zone of inhibition at 1000 ppm is greater than 16 mm in [4] and 10 mm in test [8]. In addition, the MFC entry in test [5] was “inactive”. Moreover, the zone of inhibition at 300 ppm in test [9] is less than 10 mm. In [10], this compound returned a minimum fungicidal concentration (MFC) of 500 µg/mL (≈ 2990 µM). For the same compound, the zone of inhibition at 100 ppm in test [11] is less than 10 mm.
Turning to `COC(=O)[C@H](CCSC)NC(=O)CCn1nc2sc3ccccc3n2c1=S`, in [1], the zone of inhibition at 500 ppm was less than 10 mm. Moreover, the MIC in test [2] amounted to 1000 µg/mL (≈ 2360 µM); in test [7] it was 500 µg/mL (≈ 1180 µM). In addition, the “diameter of the inhibition zone (DIZ)” value in test [3], in test [6], in test [9], in [11] and in test [12] was “inactive” each time. The zone of inhibition at 1000 ppm in test [4] is 10 mm; in test [8] it was less than 10 mm. In addition, the MFC entry in [5] and in [10] was “inactive” in each case.
`O=C(CCSc1nnc2sc3ccccc3n12)N(C(=O)NC1CCCCC1)C1CCCCC1`: the zone of inhibition at 500 ppm in [1] was determined as 10 mm. Besides, the minimal inhibitory concentration (MIC) in test [2] is 1000 µg/mL (≈ 2060 µM); in [7] it was 300 µg/mL (≈ 618 µM). Besides, the “diameter of the inhibition zone (DIZ)” value in [3], in [6], in [11] and in [12] was “inactive” each time. In addition, the zone of inhibition at 1000 ppm in [4] is greater than 16 mm; in test [8] it was less than 10 mm. For the same compound, the MFC result in test [5] and in test [10] was “inactive” in each case. Besides, the zone of inhibition at 300 ppm in [9] is less than 10 mm.

For the origin of these results see ChEMBL document CHEMBL2390931, “Synthesis and antifungal activity of some s-mercaptotriazolobenzothiazolyl amino acid derivatives” (2013).
